{"source": "ChEMBL document CHEMBL3612059", "about": "“Synthesis of 1,2-benzisoxazole tethered 1,2,3-triazoles that exhibit anticancer activity in acute myeloid leukemia cell lines by inhibiting histone deacetylases, and inducing p21 and tubulin acetylation” (Bioorg Med Chem, 2015)", "key": {"[1]": {"tested_on": "MOLM-14", "test": "Induction of apoptosis in human MOLM14 cells assessed as early apoptotic cells at 2.5 uM after 72 hrs by Annexin V-FITC/propidium iodide staining-based flow cytometric analysis (reference value: 7%)", "assay_type": "functional", "outline": "(§1)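 100,000 cells per well treated with 2.5, 5.0 or 10 μM for 72 h. Washed in ice-cold Ca/Mg-free PBS, resuspended in 100 μl binding buffer, stained with 5 μl PI plus 3 μl annexin V-FITC for 15 min in the dark, then read immediately by flow cytometry. Quadrants scored as live, early apoptotic, late apoptotic and necrotic.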"}, "[2]": {"tested_on": "MOLM-14", "test": "Cell cycle arrest in human MOLM14 cells assessed as accumulation at sub-G1 phase after 72 hrs by propidium iodide staining-based flow cytometric analysis", "assay_type": "functional", "outline": "(§2)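 Cells in RPMI with 10 % FBS at 37 °C, 5 % CO₂; treated up to 72 h, washed in cold PBS, fixed in -20 °C-precooled 70 % ethanol at 4 °C. Stained with 50 µg/ml PI, 1 % Triton X-100 and 20 µg/ml RNase A in PBS, 30 min, 37 °C, dark. Cell-cycle phases read by flow cytometry; three independent experiments, mean ± SD.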"}, "[3]": {"tested_on": "MV4-11", "test": "Cell cycle arrest in human MV4-11 cells assessed as accumulation at sub-G1 phase after 72 hrs by propidium iodide staining-based flow cytometric analysis", "assay_type": "functional", "outline": "as §2"}, "[4]": {"tested_on": "MOLM-14", "test": "Induction of apoptosis in human MOLM14 cells assessed as late apoptotic cells at 2.5 uM after 72 hrs by Annexin V-FITC/propidium iodide staining-based flow cytometric analysis (reference value: 2%)", "assay_type": "functional", "outline": "as §1"}, "[5]": {"tested_on": "MOLM-14", "test": "Upregulation of p21 protein expression in human MOLM14 cells by Western blot analysis", "assay_type": "functional, cell-based"}, "[6]": {"tested_on": "MV4-11", "test": "Induction of apoptosis in human MV4-11 cells after 72 hrs by Annexin V-FITC/propidium iodide staining-based flow cytometric analysis", "assay_type": "functional, cell-based", "outline": "as §1"}, "[7]": {"tested_on": "MOLM-14", "test": "Induction of apoptosis in human MOLM14 cells assessed as necrotic cells at 2.5 uM after 72 hrs by Annexin V-FITC/propidium iodide staining-based flow cytometric analysis (reference value: 1%)", "assay_type": "functional", "outline": "as §1"}, "[8]": {"tested_on": "MOLM-14", "test": "Induction of apoptosis in human MOLM14 cells assessed as early apoptotic cells at 10 uM after 72 hrs by Annexin V-FITC/propidium iodide staining-based flow cytometric analysis (reference value: 7%)", "assay_type": "functional", "outline": "as §1"}, "[9]": {"tested_on": "MOLM-14", "test": "Induction of apoptosis in human MOLM14 cells after 72 hrs by Annexin V-FITC/propidium iodide staining-based flow cytometric analysis", "assay_type": "functional, cell-based", "outline": "as §1"}, "[10]": {"tested_on": "MOLM-13 (Homo sapiens)", "test": "Induction of apoptosis in human MOLM13 cells assessed as late apoptotic cells at 2.5 uM after 72 hrs by Annexin V-FITC/propidium iodide staining-based flow cytometric analysis (reference value: 7%)"}, "[11]": {"tested_on": "MOLM-13 (Homo sapiens)", "test": "Induction of apoptosis in human MOLM13 cells assessed as early apoptotic cells at 5 uM after 72 hrs by Annexin V-FITC/propidium iodide staining-based flow cytometric analysis (reference value: 11%)"}, "[12]": {"tested_on": "MOLM-13 (Homo sapiens)", "test": "Cell cycle arrest in human MOLM13 cells assessed as accumulation at G2/M phase after 72 hrs by propidium iodide staining-based flow cytometric analysis"}, "[13]": {"tested_on": "MOLM-13 (Homo sapiens)", "test": "Cytotoxicity against human MOLM13 cells assessed as cell viability at 0.25 to 5 uM by MTT assay"}, "[14]": {"tested_on": "MV4-11", "test": "Induction of apoptosis in human MV4-11 cells assessed as necrotic cells at 2.5 uM after 72 hrs by Annexin V-FITC/propidium iodide staining-based flow cytometric analysis relative to control", "assay_type": "functional", "outline": "(§3)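 MV4-11 cells (RPMI, 10 % FBS, 37 °C, 5 % CO2), 100,000 per well, exposed to PTB at 2.5, 5.0 or 10 μM for 72 h. Washed in ice-cold Ca/Mg-free PBS, stained with annexin V-FITC and PI in 1X binding buffer for 15 min in the dark, then read at once by flow cytometry. Necrotic cells are the annexin-negative/PI-positive quadrant.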"}, "[15]": {"tested_on": "MV4-11", "test": "Induction of apoptosis in human MV4-11 cells assessed as early apoptotic cells at 10 uM after 72 hrs by Annexin V-FITC/propidium iodide staining-based flow cytometric analysis (reference value: 7%)", "assay_type": "functional", "outline": "as §1"}, "[16]": {"tested_on": "MOLM-13 (Homo sapiens)", "test": "Induction of apoptosis in human MOLM13 cells assessed as necrotic cells at 10 uM after 72 hrs by Annexin V-FITC/propidium iodide staining-based flow cytometric analysis (reference value: 3%)"}, "[17]": {"tested_on": "MV4-11", "test": "Induction of apoptosis in human MV4-11 cells assessed as late apoptotic cells at 10 uM after 72 hrs by Annexin V-FITC/propidium iodide staining-based flow cytometric analysis (reference value: 2%)", "assay_type": "functional", "outline": "as §1"}, "[18]": {"tested_on": "MV4-11", "test": "Induction of apoptosis in human MV4-11 cells assessed as necrotic cells at 5 uM after 72 hrs by Annexin V-FITC/propidium iodide staining-based flow cytometric analysis relative to control", "assay_type": "functional", "outline": "as §3"}, "[19]": {"tested_on": "MV4-11", "test": "Cytotoxicity against human MV4-11 cells assessed as cell viability at 0.25 to 5 uM by MTT assay", "assay_type": "functional, cell-based", "outline": "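AML cells kept in RPMI with 10 % FBS and 1 % penicillin-streptomycin at 37 °C, 5 % CO₂, mycoplasma-screened. Seeded at 8,000 cells/well across a range of concentrations and read at several times up to 96 h. MTT added to 0.5 mg/ml final for 3 h at 37 °C, formazan dissolved in SDS-HCl, absorbance read at 570 nm. IC50 taken from the dose-response curves.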"}, "[20]": {"tested_on": "MOLM-13 (Homo sapiens)", "test": "Induction of apoptosis in human MOLM13 cells assessed as early apoptotic cells at 2.5 uM after 72 hrs by Annexin V-FITC/propidium iodide staining-based flow cytometric analysis (reference value: 11%)"}, "[21]": {"tested_on": "MOLM-13 (Homo sapiens)", "test": "Induction of apoptosis in human MOLM13 cells assessed as late apoptotic cells at 10 uM after 72 hrs by Annexin V-FITC/propidium iodide staining-based flow cytometric analysis (reference value: 7%)"}}, "note": "The source made the active and inactive calls. No cut-off for these calls is given here.", "data": [{"smiles": "c1ccc(Oc2ccc(-c3cn(-c4noc5ccccc45)nn3)cc2)cc1", "values": [{"measurement": "Activity", "setting": "[1]", "result": 12, "unit": "%"}, {"measurement": "Activity", "setting": "[2]", "result": "Active"}, {"measurement": "Activity", "setting": "[3]", "result": "Active"}, {"measurement": "Activity", "setting": "[4]", "result": 26, "unit": "%"}, {"measurement": "Activity", "setting": "[5]", "result": "Active"}, {"measurement": "Activity", "setting": "[6]", "result": "Dose-dependent effect"}, {"measurement": "Activity", "setting": "[7]", "result": 2, "unit": "%"}, {"measurement": "Activity", "setting": "[8]", "result": 24, "unit": "%"}, {"measurement": "Activity", "setting": "[9]", "result": "Dose-dependent effect"}, {"measurement": "Activity", "setting": "[10]", "result": 20, "unit": "%"}, {"measurement": "Activity", "setting": "[11]", "result": 19, "unit": "%"}, {"measurement": "Activity", "setting": "[12]", "result": "Active"}, {"measurement": "Activity", "setting": "[13]", "result": "Dose-dependent effect"}, {"measurement": "Activity", "setting": "[14]", "result": 2, "unit": "%"}, {"measurement": "Activity", "setting": "[15]", "result": 20, "unit": "%"}, {"measurement": "Activity", "setting": "[16]", "result": 18, "unit": "%"}, {"measurement": "Activity", "setting": "[17]", "result": 26, "unit": "%"}, {"measurement": "Activity", "setting": "[18]", "result": 3, "unit": "%"}, {"measurement": "Activity", "setting": "[19]", "result": "Dose-dependent effect"}, {"measurement": "Activity", "setting": "[20]", "result": 15, "unit": "%"}, {"measurement": "Activity", "setting": "[21]", "result": 35, "unit": "%"}]}]}
